Assay results from paper PMC12508127 (Nature Communications, 2025).
Values after ≈ are worked out from the molar mass of the structure shown. Like-named read-outs stand apart in the source and are kept apart here.

Experiments:
[1] = molecular target: ScSDH (Saccharomyces cerevisiae, UniProt P21801+P33421+P37298+Q00711); experiment: SDH activity assay; type: biochemical
[2] = molecular target: porcine SDH (Sus scrofa, UniProt A5GZW8+D0VWV4+Q007T0); experiment: SDH activity assay; type: biochemical; details: read-out: Ki, Porcine; inhibition constant against porcine SDH
[3] = test system: Sclerotinia sclerotiorum; type: cell-based; details: 1.56 mg/L
[4] = test system: Fusarium graminearum; type: cell-based
[5] = test system: Fusarium pseudograminearum; type: cell-based
[6] = test system: Fusarium oxysporum; type: cell-based; details: 1.56 mg/L
[7] = test system: Ustilaginoidea virens; type: cell-based; details: 1.56 mg/L
[8] = test system: Alternaria alternata; type: cell-based; details: 1.56 mg/L
[9] = test system: Alternaria solani; type: cell-based; details: 1.56 mg/L
[10] = test system: Phytophthora infestans; type: cell-based
[11] = test system: Phytophthora capsica; type: cell-based; details: 1.56 mg/L
[12] = test system: Exserohilum turcicum; type: cell-based; details: 1.56 mg/L
[13] = test system: wheat powdery mildew (WPM, Erysiphe graminis); type: in vivo; details: greenhouse
[14] = test system: cucumber powdery mildew (CPM, Sphaerotheca fuliginea); details: in vivo
[15] = test system: WPM (Erysiphe graminis); type: in vivo; details: WPM field trial, 187.5 g a.i./ha
[16] = test system: FHB (Fusarium graminearum); details: in vivo
[17] = test system: deoxynivalenol (DON) content; type: in vivo, wheat; details: field; for DON content: wheat flour
[18] = Average thousand grain weight and yield increase, FHB field trial; type: in vivo, wheat; details: 150 g a.i./ha
Outline: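 Field plots (20 m2) in Huai'an, wheat variety yannong 1212, with Fusarium graminearum head blight. Test compound as 10% emulsifiable concentrate at 112.5, 150 and 180 g a.i./ha, sprayed at early and peak anthesis. Commercial fungicides served as positive controls and water as negative control. Five-point sampling, 100 mature spikes per point, pooled, air-dried and threshed. 1000 random grains weighed, three replicates per treatment.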

[19] = test system: zebrafish (Brachydanio rerio H-B.); experiment: Acute toxicity zebrafish, static test; type: in vivo
Outline: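 Juvenile zebrafish (not sexually mature) held at 22–23 °C on a 16–8 h light-dark cycle. Static exposure followed the national fish acute toxicity guideline. Definitive test used 1.20, 1.00, 0.833, 0.694, 0.578 and 0.482 mg a.i./L, with dechlorinated tap water as blank control. One replicate of 10 fish per group.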

Chain of ScSDH (Q00711 29-640): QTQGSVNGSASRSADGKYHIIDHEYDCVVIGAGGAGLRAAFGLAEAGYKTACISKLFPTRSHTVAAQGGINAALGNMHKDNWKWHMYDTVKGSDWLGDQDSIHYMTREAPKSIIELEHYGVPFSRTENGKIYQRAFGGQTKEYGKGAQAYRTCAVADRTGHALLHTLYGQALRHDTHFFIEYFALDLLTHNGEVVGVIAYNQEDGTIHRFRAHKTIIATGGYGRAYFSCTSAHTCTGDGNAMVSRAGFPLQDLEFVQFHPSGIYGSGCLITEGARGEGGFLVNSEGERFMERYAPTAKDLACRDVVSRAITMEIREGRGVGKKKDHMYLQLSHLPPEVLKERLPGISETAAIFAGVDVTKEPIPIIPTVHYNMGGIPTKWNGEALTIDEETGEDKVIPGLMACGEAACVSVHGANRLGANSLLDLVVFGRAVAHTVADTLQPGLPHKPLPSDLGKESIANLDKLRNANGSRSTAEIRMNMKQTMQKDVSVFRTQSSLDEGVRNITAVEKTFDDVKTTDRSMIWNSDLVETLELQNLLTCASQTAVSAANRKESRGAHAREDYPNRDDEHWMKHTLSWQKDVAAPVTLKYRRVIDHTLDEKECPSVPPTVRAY
Chain of ScSDH (P21801 21-266): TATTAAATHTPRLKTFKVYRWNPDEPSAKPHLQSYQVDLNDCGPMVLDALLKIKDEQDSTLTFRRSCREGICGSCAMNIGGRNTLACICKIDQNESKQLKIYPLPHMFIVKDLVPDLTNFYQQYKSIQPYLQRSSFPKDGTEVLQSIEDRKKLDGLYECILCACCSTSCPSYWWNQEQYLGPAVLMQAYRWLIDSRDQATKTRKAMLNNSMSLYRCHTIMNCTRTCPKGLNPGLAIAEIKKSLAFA
Chain of ScSDH (P33421 51-198): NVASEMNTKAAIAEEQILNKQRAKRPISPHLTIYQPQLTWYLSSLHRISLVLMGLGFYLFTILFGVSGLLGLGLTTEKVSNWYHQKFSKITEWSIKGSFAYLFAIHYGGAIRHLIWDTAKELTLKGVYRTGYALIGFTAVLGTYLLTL
Chain of ScSDH (P37298 32-181): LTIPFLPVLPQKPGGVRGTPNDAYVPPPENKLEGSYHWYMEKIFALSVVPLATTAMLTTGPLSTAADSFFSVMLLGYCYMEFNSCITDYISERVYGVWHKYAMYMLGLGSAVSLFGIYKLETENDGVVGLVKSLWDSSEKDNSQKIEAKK
Chain of porcine SDH (Q0QF01 43-664 partner): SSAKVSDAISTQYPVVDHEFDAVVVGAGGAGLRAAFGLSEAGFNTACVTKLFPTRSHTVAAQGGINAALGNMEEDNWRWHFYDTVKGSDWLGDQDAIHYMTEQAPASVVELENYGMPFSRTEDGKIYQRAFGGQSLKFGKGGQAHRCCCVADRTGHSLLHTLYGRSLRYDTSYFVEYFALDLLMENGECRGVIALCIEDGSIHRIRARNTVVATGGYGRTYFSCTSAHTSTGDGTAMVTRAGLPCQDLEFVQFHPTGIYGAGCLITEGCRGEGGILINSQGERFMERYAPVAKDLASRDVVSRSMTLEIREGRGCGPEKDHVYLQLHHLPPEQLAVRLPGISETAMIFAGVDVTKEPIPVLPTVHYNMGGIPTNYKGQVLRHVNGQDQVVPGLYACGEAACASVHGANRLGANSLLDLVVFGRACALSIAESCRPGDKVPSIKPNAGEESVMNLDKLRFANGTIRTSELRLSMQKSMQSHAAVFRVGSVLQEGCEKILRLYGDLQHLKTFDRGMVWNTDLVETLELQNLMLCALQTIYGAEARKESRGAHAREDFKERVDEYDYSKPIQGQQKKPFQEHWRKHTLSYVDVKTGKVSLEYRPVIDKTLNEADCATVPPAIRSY
Chain of porcine SDH (Q007T0 29-280): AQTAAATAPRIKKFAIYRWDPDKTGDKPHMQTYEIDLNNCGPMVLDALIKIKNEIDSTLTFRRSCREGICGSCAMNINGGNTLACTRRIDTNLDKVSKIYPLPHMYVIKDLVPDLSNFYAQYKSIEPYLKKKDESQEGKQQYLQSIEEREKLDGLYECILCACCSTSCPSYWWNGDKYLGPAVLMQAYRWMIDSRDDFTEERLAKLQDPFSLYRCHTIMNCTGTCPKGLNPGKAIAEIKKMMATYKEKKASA
Chain of porcine SDH (D0VWV4 30-169): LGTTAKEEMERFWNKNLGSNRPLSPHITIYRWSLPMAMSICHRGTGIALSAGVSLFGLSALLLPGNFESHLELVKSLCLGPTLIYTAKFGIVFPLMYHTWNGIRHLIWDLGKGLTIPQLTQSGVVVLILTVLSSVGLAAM
Chain of porcine SDH (A5GZW8 57-159 limits assumed): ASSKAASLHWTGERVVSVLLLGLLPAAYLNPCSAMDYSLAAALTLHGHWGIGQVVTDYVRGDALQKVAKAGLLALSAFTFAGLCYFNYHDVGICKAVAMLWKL

C=C(CN(C(=O)c1c(C(F)F)nn(C)c1F)C1CC1)c1ccc(Cl)cc1Cl [E8, enprocymid]
potency relative to PYD (IC50) ([1]; E8 IC50 vs PYD IC50, ScSDH): ~1.3 fold | IC50 ([1]; against ScSDH): 30 ± 3 nM | Species selectivity ([1]; ratio of Ki for porcine SDH and ScSDH): 14.78 | Ki ([1]; read-out: Ki, Yeast, inhibition constant against ScSDH): 19 ± 1 nM | Ki [2]: 281 ± 14 nM | inhibition rate (%), Ss [3]: 74.67% | inhibition rate (%), Fg [4]: 97.31% | inhibition rate (%), Fp [5]: 85.33% | inhibition rate (%), Fo [6]: 87.33% | inhibition rate (%), Uv [7]: 100.00% | inhibition rate (%), Aa [8]: 95.67% | inhibition rate (%), As [9]: 80.00% | inhibition rate (%), Pi [10]: 81.97% | inhibition rate (%), Pc [11]: 76.33% | inhibition rate (%), Et [12]: 100.00% | EC50 ([13]; WPM): 0.0462 µg/mL (≈ 0.11 µM) | activity against WPM relative to PYD [13]: over 20 fold | EC50 [14]: 0.5431 µg/mL (≈ 1.3 µM) | Control efficiency (%) [15]: 92.38% | Control efficiency (%) [16]: 88.81% | DON inhibition rate (%) ([17]; 150 g a.i./ha): 86.05% | DON inhibition rate (%) ([17]; 180 g a.i./ha): 89.40% | DON content ([17]; 150 g a.i./ha): 217.5 µg/kg | DON content ([17]; 180 g a.i./ha): 165.3 µg/kg | Yield increase rate (%) [18]: 10.18% | Toxicity level ([19]; by LC50 (96 h)): moderately toxic | LC50 (96 h) ([19]; static test, 96 h): 1.01 mg a.i./L

CC(C)(C)C(O)(CCc1ccc(Cl)cc1)Cn1cncn1 (centres unmarked) [tebuconazole]
Control efficiency (%) [16]: 84.45%

OCC1=C[C@H](N[C@H]2C[C@H](CO)[C@@H](O[C@@H]3O[C@H](CO)[C@@H](O)[C@H](O)[C@H]3O)[C@H](O)[C@H]2O)[C@H](O)[C@@H](O)[C@@H]1O [validamycin]
Control efficiency (%) [16]: 48.42%
